Pf Dd2 inh – P. falciparum Dd2 growth inhibition. AID 1159554. SYBR Green, 72 h; hits give low values. activity change, % at 10 µM. 94,000 tested, 2.3% active; in the data active = activity change below about -80%; inconclusive = no clear call, values can overlap the other calls
IDH1 mut inh – blocks human IDH1 R132H reductase activity; 70,000 tested, 0.18% active; inhibition, % at 10 µM; diaphorase/resazurin fluorescence, 60 min; AID 624101; O75874; in the data active = inhibition above about 34%; inconclusive = no clear call, values can overlap the other calls; inactive = below about 11%
Target sequence (O75874 whole entry R132H): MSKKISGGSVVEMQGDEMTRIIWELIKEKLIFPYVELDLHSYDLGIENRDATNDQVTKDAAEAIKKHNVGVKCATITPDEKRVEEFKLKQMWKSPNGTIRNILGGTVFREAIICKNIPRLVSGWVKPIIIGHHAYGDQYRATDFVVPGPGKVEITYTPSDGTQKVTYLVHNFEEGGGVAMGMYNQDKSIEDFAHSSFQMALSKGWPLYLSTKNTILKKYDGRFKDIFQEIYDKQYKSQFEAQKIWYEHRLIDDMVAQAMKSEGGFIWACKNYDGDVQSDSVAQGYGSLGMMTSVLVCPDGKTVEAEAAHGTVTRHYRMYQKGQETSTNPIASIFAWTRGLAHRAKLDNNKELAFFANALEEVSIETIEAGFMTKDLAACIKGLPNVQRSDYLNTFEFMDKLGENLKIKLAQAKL
KDM4C inh – blocks human GASC-1 (KDM4C) demethylase activity; Q9H3R0; GST-KDM4C 2-372, H3K9me3 peptide, LANCE TR-FRET; inhibition, % at 12.5 µM; 96,000 tested, 0.15% active; AID 720574;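 active = mean replicate inhibition above about 25%, with at least 55% of replicates also reaching it, limit read from the data, passing the limit was not always enough; inconclusive = only one of those two conditions met; inactive = neither condition met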
Target sequence (Q9H3R0 2-372 limits assumed): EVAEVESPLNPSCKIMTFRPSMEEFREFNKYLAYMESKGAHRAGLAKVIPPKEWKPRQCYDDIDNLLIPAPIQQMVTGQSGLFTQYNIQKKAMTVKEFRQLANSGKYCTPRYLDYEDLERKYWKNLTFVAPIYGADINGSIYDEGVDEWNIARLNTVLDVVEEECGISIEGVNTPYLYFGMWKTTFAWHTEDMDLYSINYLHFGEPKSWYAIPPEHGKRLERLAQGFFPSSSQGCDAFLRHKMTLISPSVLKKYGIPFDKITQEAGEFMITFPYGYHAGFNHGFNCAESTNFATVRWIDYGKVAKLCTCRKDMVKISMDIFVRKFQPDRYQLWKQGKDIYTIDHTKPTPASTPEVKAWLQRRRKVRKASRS
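Test system: N-terminal GST-fused human GASC-1 (KDM4C) fragment, residues 2-372; quantity: GASC-1 enzyme at 10 nM final in reaction; dosing: single dose; schedule: 30 min demethylation and 1 h detection at room temperature; signal: LANCE TR-FRET, excitation 340 nm, emissions 618 and 671 nm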
T cruzi growth-1 – T. cruzi proliferation inhibition; T. cruzi beta-gal in NIH3T3, GalScreen luminescence, 90 h; inhibition, % at 8.34 µM; 77,000 tested, 5.9% active; AID 624255;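 active = mean inhibition above about 93%, with at least 55% of replicates each passing it, limit read from the data, passing the limit was not always enough; inconclusive = only one of those two conditions holds; inactive = neither condition holds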
T cruzi growth-2 – inhibitors of T. cruzi proliferation; shares compounds with T cruzi growth-1; T. cruzi beta-gal in NIH3T3, GalScreen luminescence, 90 h; inhibition, % at 8.35 µM; 5,600 tested, 72% active; AID 651739;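 active = mean replicate inhibition above about 95% and at least 55% of replicates individually reaching it, limit read from the data; inconclusive = only one of the two criteria is met; inactive = neither criterion is met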
T cruzi growth-3 – inhibitors of T. cruzi proliferation. shares compounds with T cruzi growth-1. T. cruzi beta-gal in NIH3T3, GalScreen luminescence, 90 h. inhibition, % at 2.09 µM. 5,600 tested, 21% active. AID 651740;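 active = mean inhibition above about 95%, with at least 55% of replicates also reaching it, limit read from the data; inconclusive = meets just one of the two conditions; inactive = meets neither condition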
NIH3T3 tox – kills mouse NIH/3T3 fibroblasts | 5,600 tested, 14% active | shares compounds with T cruzi growth-1 | AID 651742 | cytotoxicity (signal decrease), % at 8.35 µM | NIH/3T3 viability, CellTiter-Glo ATP luminescence, 90 h;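 active = mean signal decrease across replicates above about 35% based on untreated-well scatter, with enough replicates individually passing, limit read from the data; inconclusive = no rule stated though some were filed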
NIH3T3 tox 2 – NIH/3T3 (mouse) viability loss; shares compounds with T cruzi growth-1; NIH/3T3 viability, CellTiter-Glo ATP luminescence, 90 h; inhibition, % at 24.9 µM; 5,600 tested, 56% active;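 active = mean loss of cell viability signal at or above a set limit, and enough replicates individually reaching it; inconclusive = meets only the mean limit or only the replicate share; inactive = meets neither condition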
Of the large screens only hits and unclear results are named; the others gave an inactive call (follow-up assays come after a bar, where shown). Hits are enriched below; roughly 5.8% of the tested compounds scored in any of these assays.

C[C@@H]1CN([C@H](C)CO)C(=O)c2c(c3ccccc3n2C)-c2ccccc2CO[C@@H]1CN(C)S(=O)(=O)c1ccc([N+](=O)[O-])cc1	none (no result: IDH1 mut inh, T cruzi growth-1)
C[C@@H]1CCCCO[C@@H](CN(C)C(=O)c2ccccc2)[C@H](C)CN([C@H](C)CO)C(=O)c2cc(NS(=O)(=O)c3ccc(Cl)cc3)ccc2O1	T cruzi growth-1 98.0 (no result: IDH1 mut inh) | T cruzi growth-2 111.3 | T cruzi growth-3 inactive | NIH3T3 tox inactive | NIH3T3 tox 2 inactive
Cc1ccc(-c2ccc3c(c2)O[C@@H](CN(C)Cc2cccnc2)[C@@H](C)CN([C@@H](C)CO)S3(=O)=O)cc1	T cruzi growth-1 102 | T cruzi growth-2 inactive | T cruzi growth-3 inactive | NIH3T3 tox 52 | NIH3T3 tox 2 94
O=C(C[C@H]1C[C@@H]2c3cc(NC(=O)C4CCOCC4)ccc3O[C@@H]2[C@@H](CO)O1)NCc1ccc(Oc2ccccc2)cc1	T cruzi growth-1 155.6 | T cruzi growth-2 inactive | T cruzi growth-3 inactive | NIH3T3 tox inactive | NIH3T3 tox 2 inactive
CCNC(=O)Nc1ccc2c(c1)C(=O)N(C)[C@H]1CC[C@H](CC(=O)NCc3ccc(F)cc3)O[C@@H]1CO2	none (no result: IDH1 mut inh)
COc1ccc(NC(=O)Nc2ccc3c(c2)C(=O)N([C@H](C)CO)C[C@@H](C)[C@H](CN(C)S(=O)(=O)c2ccc(OC)cc2)OCCCC[C@H](C)O3)cc1	none
C[C@H](CO)N1C[C@H](C)[C@H](CN(C)C(=O)c2cccc(F)c2)Oc2cc(-c3ccncc3)ccc2S1(=O)=O	T cruzi growth-1 108.9 | T cruzi growth-2 inactive | T cruzi growth-3 inactive | NIH3T3 tox inactive | NIH3T3 tox 2 inactive
C[C@H](CO)N1C[C@H](C)[C@@H](CN(C)C(=O)Cc2ccccc2)OCCCC[C@H](C)Oc2ccc(NS(=O)(=O)c3cn(C)cn3)cc2C1=O	none
C[C@H](CO)N1C[C@H](C)[C@H](CN(C)Cc2cccc(C(F)(F)F)c2)OCc2cn(nn2)CCCC1=O	none
C/C=C/c1ccc2c(c1)O[C@@H](CN(C)S(=O)(=O)c1ccccc1OC)[C@H](C)CN([C@@H](C)CO)S2(=O)=O	T cruzi growth-1 116 | T cruzi growth-2 107 | T cruzi growth-3 inactive | NIH3T3 tox 44 | NIH3T3 tox 2 56
C[C@@H]1CN([C@H](C)CO)S(=O)(=O)c2ccc(-c3ccncc3)cc2O[C@@H]1CN(C)Cc1cccnc1	none (no result: IDH1 mut inh, KDM4C inh)
O=C(NC1CCCCC1)N1CC(=O)N2[C@H](CO)[C@H](c3ccc(-c4cccnc4)cc3)[C@H]2C1	none (no result: IDH1 mut inh, T cruzi growth-1)
Cc1ccc(S(=O)(=O)Nc2ccc3c(c2)C(=O)N([C@@H](C)CO)C[C@@H](C)[C@H](CN(C)C(=O)NC2CCCCC2)OCCCC[C@H](C)O3)cc1	T cruzi growth-1 114 (no result: IDH1 mut inh) | T cruzi growth-2 inactive | T cruzi growth-3 inactive | NIH3T3 tox inactive | NIH3T3 tox 2 inactive
CCCN(C)C[C@@H]1Oc2cc(C#CC(C)C)ccc2S(=O)(=O)N([C@@H](C)CO)C[C@H]1C	T cruzi growth-1 102 | T cruzi growth-2 111 | T cruzi growth-3 inactive | NIH3T3 tox inactive | NIH3T3 tox 2 104
COc1ccc(CN(C)C[C@@H]2Oc3ccc(NC(=O)Nc4ccccc4)cc3C(=O)N([C@H](C)CO)C[C@@H]2C)cc1	none
COc1ccc(NC(=O)Nc2ccc3c(c2)C(=O)N([C@H](C)CO)C[C@H](C)[C@@H](CN(C)Cc2ccc(Cl)c(Cl)c2)OCCCC[C@H](C)O3)cc1	T cruzi growth-1 123 (no result: IDH1 mut inh) | T cruzi growth-2 inconclusive | T cruzi growth-3 116 | NIH3T3 tox inactive | NIH3T3 tox 2 inactive
CCNC(=O)[C@H]1[C@H](CO)[C@H]2Cn3c(ccc(C4=CCCCC4)c3=O)[C@@H]1N2Cc1cocn1	T cruzi growth-1 inconclusive (no result: IDH1 mut inh) | T cruzi growth-2 inactive | T cruzi growth-3 inactive | NIH3T3 tox inactive | NIH3T3 tox 2 inactive
[N-]=[N+]=Nc1ccccc1C[C@@]1(C(=O)N2CCOCC2)N=C(c2ccc(OCCCO)cc2)O[C@@H]1c1ccccc1	none (no result: Pf Dd2 inh, KDM4C inh, T cruzi growth-1)
CCCNC(=O)[C@H]1[C@H](CO)[C@H]2Cn3c(ccc(C4=CCCC4)c3=O)[C@@H]1N2C(C)=O	none (no result: IDH1 mut inh)
CC(=O)N1CCCCN2[C@H](C1)[C@@H](c1ccc(-c3ccc(C)cc3)cc1)[C@@H]2CO	T cruzi growth-1 111 (no result: IDH1 mut inh) | T cruzi growth-2 inactive | T cruzi growth-3 inactive | NIH3T3 tox inactive | NIH3T3 tox 2 inactive
C[C@H](CO)N1C[C@H](C)[C@@H](CN(C)C(=O)Nc2cc(F)ccc2F)Oc2cc(C#CC3CCCC3)ccc2S1(=O)=O	none (no result: KDM4C inh, T cruzi growth-1)
C[C@H]1CN([C@@H](C)CO)C(=O)c2c(c3ccccc3n2C)-c2ccccc2CO[C@@H]1CN(C)C	none
C[C@@H]1CN([C@H](C)CO)C(=O)c2cc(NC(=O)Nc3ccc(C(F)(F)F)cc3)ccc2O[C@@H](C)CCCCO[C@@H]1CN(C)Cc1ccncc1	none (no result: IDH1 mut inh)
CC(C)CC#Cc1ccc2c(c1)O[C@H](CN(C)C(=O)c1ccccc1)[C@H](C)CN([C@@H](C)CO)S2(=O)=O	T cruzi growth-1 118 | T cruzi growth-2 104 | T cruzi growth-3 98 | NIH3T3 tox inactive | NIH3T3 tox 2 106
O=C(C1CCCCC1)N1CC(=O)N2[C@H](C1)[C@@H](c1ccc(C#CCc3ccccc3)cc1)[C@@H]2CO	none (no result: IDH1 mut inh, T cruzi growth-1)
C[C@H]1CN([C@@H](C)CO)C(=O)c2cccc(NC(=O)Nc3ccc(C(F)(F)F)cc3)c2O[C@@H]1CN(C)Cc1ccc(Cl)c(Cl)c1	T cruzi growth-1 inconclusive | T cruzi growth-2 98 | T cruzi growth-3 106 | NIH3T3 tox 45 | NIH3T3 tox 2 105
CCCN1[C@H](C(=O)N[C@@H](C)c2ccccc2)[C@@H](CO)[C@@H]2Cn3c(ccc(-c4ccccc4)c3=O)[C@@H]21	T cruzi growth-1 inconclusive (no result: IDH1 mut inh) | T cruzi growth-2 104 | T cruzi growth-3 inactive | NIH3T3 tox inactive | NIH3T3 tox 2 52
C[C@@H]1CCCCO[C@H](CN(C)C(=O)Nc2ccc(C(F)(F)F)cc2)[C@H](C)CN([C@H](C)CO)C(=O)c2cc(NC(=O)Nc3ccccc3)ccc2O1	none (no result: IDH1 mut inh, T cruzi growth-1)
Cn1cnc(S(=O)(=O)N2CCCCN3[C@H](CO)[C@H](c4ccc(-c5ccc(F)cc5)cc4)[C@H]3C2)c1	T cruzi growth-1 inconclusive (no result: IDH1 mut inh) | T cruzi growth-2 inconclusive | T cruzi growth-3 inactive | NIH3T3 tox inactive | NIH3T3 tox 2 41
C[C@H](CO)N1C[C@H](C)[C@H](CN(C)C(=O)Nc2ccc(C(F)(F)F)cc2)OCCCC[C@H](C)Oc2ccc(NC(=O)c3ccccc3)cc2C1=O	Pf Dd2 inh -82, T cruzi growth-1 inconclusive (no result: IDH1 mut inh) | T cruzi growth-2 106 | T cruzi growth-3 109 | NIH3T3 tox inactive | NIH3T3 tox 2 inactive
C[C@@H]1CN([C@H](C)CO)C(=O)c2cccc(NC(=O)Nc3ccc4c(c3)OCO4)c2O[C@H]1CN(C)Cc1ccncc1	none
COc1ccc(NC(=O)Nc2ccc3c(c2)C(=O)N([C@@H](C)CO)C[C@@H](C)[C@H](CN(C)Cc2ccc(Cl)c(Cl)c2)OCCCC[C@@H](C)O3)cc1	T cruzi growth-1 126 | T cruzi growth-2 100 | T cruzi growth-3 117 | NIH3T3 tox inactive | NIH3T3 tox 2 inactive
Cn1cnc(S(=O)(=O)N2CCCCN3[C@H](C2)[C@@H](c2ccc(-c4ccc(F)cc4)cc2)[C@@H]3CO)c1	none (no result: IDH1 mut inh)
CN(C)C(=O)c1cccc(-c2ccc([C@H]3[C@@H](CO)N4CCCCN(Cc5cccnc5)C[C@@H]34)cc2)c1	T cruzi growth-1 101 (no result: IDH1 mut inh) | T cruzi growth-2 inconclusive | T cruzi growth-3 inactive | NIH3T3 tox inactive | NIH3T3 tox 2 inactive
C[C@@H]1CN([C@@H](C)CO)S(=O)(=O)c2ccc(-c3ccncc3)cc2O[C@@H]1CN(C)C(=O)c1cccc(F)c1	none
